ChEMBL document CHEMBL1156724, “Synthesis of triazole-oxazolidinones via a one-pot reaction and evaluation of their antimicrobial activity” (2008)
Values after ≈ are worked out from the molar mass of the structure shown. Active and inactive are the calls of the source. The rule behind the calls is not given here.

Columns and labels:
Assay type in all cases: functional
[1] = system: Mycolicibacterium smegmatis; assay: Antibacterial activity against Mycobacterium smegmatis ATCC 14468 assessed as zone of inhibition diameter at 1 mg/mL after 48 hrs by Kirby-Bauer disk diffusion assay; conditions: ATCC 14468, 48 h, read-out: IZ
In short: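 Kirby–Bauer disk diffusion on Middlebrook 7H10 agar with 0.5% glycerol and OADC. Inoculum grown in 7H9 with 0.2% glycerol and ADC about 24 h at 37 °C, 180 rpm. 10 µL of 1 mg/mL compound in DMSO applied to 6 mm disks. INH (1 mg/mL in DMSO) positive control, DMSO negative control. Plates incubated 48 h at 37 °C. Inhibition zone diameter measured.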

[2] = system: Mycolicibacterium smegmatis; assay: Antibacterial activity against Mycobacterium smegmatis ATCC 14468 after 48 hrs visualized by MTT […]; conditions: ATCC 14468, 48 h
Enterococcus faecalis [3] = assay: Antibacterial activity against Enterococcus faecalis ATCC 29212 assessed as zone of inhibition diameter at 1 mg/mL after 24 hrs by Kirby-Bauer disk diffusion assay
In short: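 Inoculum grown in Mueller–Hinton broth ~24 h at 37 °C, 180 rpm, then plated on nutrient agar. Kirby–Bauer disk method: 10 µL of 1 mg/mL solution in DMSO applied to 6 mm sterile paper disk; vancomycin (1 mg/mL in water) positive control, DMSO negative control. Plates incubated 24 h at 37 °C; inhibition zone diameter measured.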

Bacillus subtilis [4] = assay: Antibacterial activity against Bacillus subtilis ATCC 6633 after 24 hrs visualized by MTT analyzed by broth microdilution assay; conditions: ATCC 6633, 24 h
Enterococcus faecalis [5] = assay: Antibacterial activity against Enterococcus faecalis ATCC 29212 after 24 hrs visualized by MTT analyzed by broth microdilution assay; conditions: ATCC 29212, 24 h
Bacillus subtilis [6] = assay: Antibacterial activity against Bacillus subtilis ATCC 6633 assessed as zone of inhibition diameter at 1 mg/mL after 24 hrs by Kirby-Bauer disk diffusion assay; conditions: ATCC 6633, 24 h, read-out: IZ
In short: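 Kirby–Bauer disk diffusion on nutrient agar, inoculum grown in Mueller–Hinton broth about 24 h at 37 °C, 180 rpm. 10 µL of 1 mg/mL compound in DMSO applied to 6 mm paper disks. Vancomycin (1 mg/mL in water) positive control, DMSO negative control. Plates incubated 24 h at 37 °C. Inhibition zone diameter measured.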

**Q.** How did the zone of inhibition at 1000 µg/mL [1] turn out when `CC(=O)c1ccc(N2CC(Cn3cc(CCO)nn3)OC2=O)cc1` (stereo not drawn) was run?
**A.** 15 mm

**Q.** What about the MIC [2] of the same compound?
**A.** 16 mg/L (≈ 48.4 µM)

**Q.** And the Activity (Enterococcus faecalis [3])?
**A.** inactive

**Q.** What about the MIC (Bacillus subtilis [4]) of the same compound?
**A.** > 32 mg/L

**Q.** And the MIC (Enterococcus faecalis [5])?
**A.** > 32 mg/L

**Q.** What about the zone of inhibition at 1000 µg/mL (Bacillus subtilis [6]) of the same compound?
**A.** 17 mm

**Q.** How did the zone of inhibition at 1000 µg/mL [1] turn out when `CC(=O)c1ccc(N2CC(Cn3ccnn3)OC2=O)cc1` (stereo not drawn) was run?
**A.** 25 mm

**Q.** What about the MIC [2] of the same compound?
**A.** 1 mg/L (≈ 3.49 µM)

**Q.** What about the Activity (Enterococcus faecalis [3]) of the same compound?
**A.** inactive

**Q.** And the MIC (Bacillus subtilis [4])?
**A.** 4 mg/L (≈ 14 µM)

**Q.** And the MIC (Enterococcus faecalis [5])?
**A.** 16 mg/L (≈ 55.9 µM)

**Q.** And the zone of inhibition at 1000 µg/mL (Bacillus subtilis [6])?
**A.** 26 mm

**Q.** Which zone of inhibition at 1000 µg/mL (Enterococcus faecalis [3]; ATCC 29212, 24 h, read-out: IZ) does the source give for `CN[C@H](CC(C)C)C(=O)N[C@H]1C(=O)N[C@@H](CC(N)=O)C(=O)N[C@H]2C(=O)N[C@H]3C(=O)N[C@H](C(=O)N[C@H](C(=O)O)c4cc(O)cc(O)c4-c4cc3ccc4O)[C@H](O)c3ccc(c(Cl)c3)Oc3cc2cc(c3O[C@@H]2O[C@H](CO)[C@@H](O)[C@H](O)[C@H]2O[C@H]2C[C@](C)(N)[C@H](O)[C@H](C)O2)Oc2ccc(cc2Cl)[C@H]1O` [VANCOMYCIN] here?
**A.** 14 mm

**Q.** And the MIC (Bacillus subtilis [4])?
**A.** 0.5 mg/L (≈ 0.345 µM)

**Q.** And the MIC (Enterococcus faecalis [5])?
**A.** 1 mg/L (≈ 0.69 µM)

**Q.** What about the zone of inhibition at 1000 µg/mL (Bacillus subtilis [6]) of the same compound?
**A.** 15 mm

**Q.** `NNC(=O)c1ccncc1` [ISONIAZID] was tested. Which zone of inhibition at 1000 µg/mL [1] did it give?
**A.** 17 mm

**Q.** What about the MIC [2] of the same compound?
**A.** 4 mg/L (≈ 29.2 µM)
